Reference: ChEMBL document CHEMBL1909580, “Branched-chain C-cyano pyranonucleosides: synthesis of 3'-C-cyano & 3'-C-cyano-3'-deoxy pyrimidine pyranonucleosides as novel cytotoxic agents” (Eur J Med Chem, 2011)
Active and inactive are the calls of the source. No cut-off for these calls is given here.

Tests used:
Human alphaherpesvirus 1 = test: Antiviral activity against HSV1 infected in human HEL cells assessed as inhibition of virus-induced cytopathicity at 100 uM; type: functional, organism-based
In short: (§1)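 Confluent cell monolayers in microtiter plates were inoculated with 100 CCID50 of virus in the presence of varying test concentrations. 1 CCID50 is the virus dose infecting 50% of cultures. Cytopathicity was scored once it was complete in untreated virus-infected controls.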

Human alphaherpesvirus 2 = test: Antiviral activity against HSV2 infected in human HEL cells assessed as inhibition of virus-induced cytopathicity at 100 uM; type: functional, organism-based; in short: as §1
Vaccinia virus = test: Antiviral activity against Vaccinia virus infected in human HEL cells assessed as inhibition of virus-induced cytopathicity at 100 uM; type: functional, organism-based; conditions: Orthopoxvirus vaccinia
In short: (§2)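 Confluent cell monolayers were infected with 100 CCID50 of virus (1 CCID50 infects 50% of cultures) in the presence of varying concentrations of test compound. Virus-induced cytopathicity was scored once it was complete in the untreated infected controls.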

[1] = system: Vesicular stomatitis virus; test: Antiviral activity against VSV infected in human HEL cells assessed as inhibition of virus-induced cytopathicity at 100 uM; type: functional, organism-based; in short: as §2
Human respirovirus 3 = test: Antiviral activity against Parainfluenza 3 virus infected in african green monkey Vero cells assessed as inhibition of virus-induced cytopathicity at 100 uM; type: functional, organism-based; in short: as §1
[2] = system: Mammalian orthoreovirus 1; test: Antiviral activity against Reovirus1 infected in african green monkey Vero cells assessed as inhibition of virus-induced cytopathicity at 100 uM; type: functional, organism-based; in short: as §1
Coxsackievirus B4 [3] = test: Antiviral activity against Coxsackievirus B4 infected in african green monkey Vero cells assessed as inhibition of virus-induced cytopathicity at 100 uM; type: functional, organism-based; in short: as §1
Punta Toro virus = test: Antiviral activity against Punta Toro virus infected in african green monkey Vero cells assessed as inhibition of virus-induced cytopathicity at 100 uM; type: functional, organism-based; in short: as §1
[4] = system: Vesicular stomatitis virus; test: Antiviral activity against VSV infected in human HeLa cells assessed as inhibition of virus-induced cytopathicity at 100 uM; type: functional, organism-based; in short: as §2
Coxsackievirus B4 [5] = test: Antiviral activity against Coxsackievirus B4 infected in human HeLa cells assessed as inhibition of virus-induced cytopathicity at 100 uM; type: functional, organism-based; in short: as §1
[6] = system: Respiratory syncytial virus; test: Antiviral activity against RSV infected in human HeLa cells assessed as inhibition of virus-induced cytopathicity at 100 uM; type: functional, organism-based; in short: as §1
Influenza A virus [7] = test: Antiviral activity against influenza A virus H1N1 infected in MDCK cells assessed as inhibition of virus-induced cytopathicity at 100 uM; type: functional, organism-based; in short: as §2
Influenza A virus [8] = test: Antiviral activity against influenza A virus H3N2 infected in MDCK cells assessed as inhibition of virus-induced cytopathicity at 100 uM; type: functional, organism-based; in short: as §2
Influenza B virus = test: Antiviral activity against influenza B virus infected in MDCK cells assessed as inhibition of virus-induced cytopathicity at 100 uM; type: functional, organism-based; in short: as §2
Feline coronavirus = test: Antiviral activity against Feline coronavirus infected in feline CRFK cells assessed as inhibition of virus-induced cytopathicity at 100 uM; type: functional, organism-based; in short: as §1
Felid alphaherpesvirus 1 = test: Antiviral activity against Feline herpesvirus infected in […] cells assessed as inhibition of virus-induced cytopathicity at 100 uM; type: functional, organism-based
[9] = system: Human immunodeficiency virus 1; test: Antiviral activity against HIV1 3B infected in CEM cells assessed as inhibition of virus-induced cytopathicity at 100 uM; type: functional, organism-based; conditions: CCRF-CEM
In short: (§3)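 Virus stocks were titrated in CEM cells as CCID50. CEM cells at ~3 × 10^5 cells/ml were infected with ~100 CCID50 and immediately added to wells holding various test concentrations. After 4 days at 37 °C, giant cell formation was scored microscopically.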

[10] = system: Human immunodeficiency virus 2; test: Antiviral activity against HIV-2 ROD infected in CEM cells assessed as inhibition of virus-induced cytopathicity at 100 uM; type: functional, organism-based; conditions: ISOLATE ROD, CCRF-CEM; in short: as §3
L1210 = test: Cytostatic activity against mouse L1210 cells; type: functional, cell-based
In short: (§4)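 Cell proliferation was measured with the test agents present. IC50 is the concentration giving 50% inhibition of proliferation, given as the mean ± S.D. of 2–3 independent experiments.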

CCRF-CEM = test: Cytostatic activity against human CEM cells; type: functional, cell-based
In short: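 Uninfected CEM cells were run in parallel with the HIV assay for 4 days at 37 °C. IC50 is the concentration inhibiting cell proliferation by 50%, given as the mean ± S.D. of 2–3 independent experiments.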

HeLa = test: Cytostatic activity against human HeLa cells; type: functional, cell-based; in short: as §4

Cc1cn([C@@H]2O[C@H](CO)[C@@H](O)[C@@](O)(C#N)[C@H]2O)c(=O)nc1O
inhibition (Human alphaherpesvirus 1): inactive | inhibition (Human alphaherpesvirus 2): inactive | inhibition (Vaccinia virus): inactive | inhibition [1]: inactive | inhibition (Human respirovirus 3): inactive | inhibition [2]: inactive | inhibition (Coxsackievirus B4 [3]): inactive | inhibition (Punta Toro virus): inactive | inhibition [4]: inactive | inhibition (Coxsackievirus B4 [5]): inactive | inhibition [6]: inactive | inhibition (Influenza A virus [7]): inactive | inhibition (Influenza A virus [8]): inactive | inhibition (Influenza B virus): inactive | inhibition (Feline coronavirus): inactive | inhibition (Felid alphaherpesvirus 1): inactive | inhibition [9]: inactive | inhibition [10]: inactive | IC50 (L1210): 539 µM | IC50 (CCRF-CEM): > 500 µM | IC50 (HeLa): > 500 µM

N#C[C@]1(O)[C@H](O)[C@@H](CO)O[C@@H](n2ccc(O)nc2=O)[C@@H]1O
inhibition (Human alphaherpesvirus 1): inactive | inhibition (Human alphaherpesvirus 2): inactive | inhibition (Vaccinia virus): inactive | inhibition [1]: inactive | inhibition (Human respirovirus 3): inactive | inhibition [2]: inactive | inhibition (Coxsackievirus B4 [3]): inactive | inhibition (Punta Toro virus): inactive | inhibition [4]: inactive | inhibition (Coxsackievirus B4 [5]): inactive | inhibition [6]: inactive | inhibition (Influenza A virus [7]): inactive | inhibition (Influenza A virus [8]): inactive | inhibition (Influenza B virus): inactive | inhibition (Feline coronavirus): inactive | inhibition (Felid alphaherpesvirus 1): inactive | inhibition [9]: inactive | inhibition [10]: inactive | IC50 (L1210): 417 µM | IC50 (CCRF-CEM): > 500 µM | IC50 (HeLa): > 500 µM

N#C[C@H]1[C@@H](O)[C@H](n2ccc(O)nc2=O)O[C@H](CO)[C@H]1O
inhibition (Human alphaherpesvirus 1): inactive | inhibition (Human alphaherpesvirus 2): inactive | inhibition (Vaccinia virus): inactive | inhibition [1]: inactive | inhibition (Human respirovirus 3): inactive | inhibition [2]: inactive | inhibition (Coxsackievirus B4 [3]): inactive | inhibition (Punta Toro virus): inactive | inhibition [4]: inactive | inhibition (Coxsackievirus B4 [5]): inactive | inhibition [6]: inactive | inhibition (Influenza A virus [7]): inactive | inhibition (Influenza A virus [8]): inactive | inhibition (Influenza B virus): inactive | inhibition (Feline coronavirus): inactive | inhibition (Felid alphaherpesvirus 1): inactive | inhibition [9]: inactive | inhibition [10]: inactive | IC50 (L1210): > 500 µM | IC50 (CCRF-CEM): > 500 µM | IC50 (HeLa): 811 µM

O=c1[nH]cc(F)c(=O)[nH]1 [FLUOROURACIL]
IC50 (L1210): 0.49 µM | IC50 (CCRF-CEM): 18 µM | IC50 (HeLa): 0.54 µM

N#C[C@]1(O)[C@H](O)[C@@H](CO)O[C@@H](n2ccc(N)nc2=O)[C@@H]1O
inhibition (Human alphaherpesvirus 1): inactive | inhibition (Human alphaherpesvirus 2): inactive | inhibition (Vaccinia virus): inactive | inhibition [1]: inactive | inhibition (Human respirovirus 3): inactive | inhibition [2]: inactive | inhibition (Coxsackievirus B4 [3]): inactive | inhibition (Punta Toro virus): inactive | inhibition [4]: inactive | inhibition (Coxsackievirus B4 [5]): inactive | inhibition [6]: inactive | inhibition (Influenza A virus [7]): inactive | inhibition (Influenza A virus [8]): inactive | inhibition (Influenza B virus): inactive | inhibition (Feline coronavirus): inactive | inhibition (Felid alphaherpesvirus 1): inactive | inhibition [9]: inactive | inhibition [10]: inactive | IC50 (L1210): 147 µM | IC50 (CCRF-CEM): > 500 µM | IC50 (HeLa): 377 µM

N#C[C@H]1[C@@H](O)[C@H](n2ccc(N)nc2=O)O[C@H](CO)[C@H]1O
inhibition (Human alphaherpesvirus 1): inactive | inhibition (Human alphaherpesvirus 2): inactive | inhibition (Vaccinia virus): inactive | inhibition [1]: inactive | inhibition (Human respirovirus 3): inactive | inhibition [2]: inactive | inhibition (Coxsackievirus B4 [3]): inactive | inhibition (Punta Toro virus): inactive | inhibition [4]: inactive | inhibition (Coxsackievirus B4 [5]): inactive | inhibition [6]: inactive | inhibition (Influenza A virus [7]): inactive | inhibition (Influenza A virus [8]): inactive | inhibition (Influenza B virus): inactive | inhibition (Feline coronavirus): inactive | inhibition (Felid alphaherpesvirus 1): inactive | inhibition [9]: inactive | inhibition [10]: inactive | IC50 (L1210): > 750 µM | IC50 (CCRF-CEM): > 750 µM | IC50 (HeLa): > 750 µM

N#C[C@]1(O)[C@H](O)[C@@H](CO)O[C@@H](n2cc(F)c(O)nc2=O)[C@@H]1O
inhibition (Human alphaherpesvirus 1): inactive | inhibition (Human alphaherpesvirus 2): inactive | inhibition (Vaccinia virus): inactive | inhibition [1]: inactive | inhibition (Human respirovirus 3): inactive | inhibition [2]: inactive | inhibition (Coxsackievirus B4 [3]): inactive | inhibition (Punta Toro virus): inactive | inhibition [4]: inactive | inhibition (Coxsackievirus B4 [5]): inactive | inhibition [6]: inactive | inhibition (Influenza A virus [7]): inactive | inhibition (Influenza A virus [8]): inactive | inhibition (Influenza B virus): inactive | inhibition (Feline coronavirus): inactive | inhibition (Felid alphaherpesvirus 1): inactive | inhibition [9]: inactive | inhibition [10]: inactive | IC50 (L1210): 1.9 µM | IC50 (CCRF-CEM): 32 µM | IC50 (HeLa): 4.5 µM

Cc1cn([C@@H]2O[C@H](CO)[C@@H](O)[C@@H](C#N)[C@H]2O)c(=O)nc1O
inhibition (Human alphaherpesvirus 1): inactive | inhibition (Human alphaherpesvirus 2): inactive | inhibition (Vaccinia virus): inactive | inhibition [1]: inactive | inhibition (Human respirovirus 3): inactive | inhibition [2]: inactive | inhibition (Coxsackievirus B4 [3]): inactive | inhibition (Punta Toro virus): inactive | inhibition [4]: inactive | inhibition (Coxsackievirus B4 [5]): inactive | inhibition [6]: inactive | inhibition (Influenza A virus [7]): inactive | inhibition (Influenza A virus [8]): inactive | inhibition (Influenza B virus): inactive | inhibition (Feline coronavirus): inactive | inhibition (Felid alphaherpesvirus 1): inactive | inhibition [9]: inactive | inhibition [10]: inactive | IC50 (L1210): > 750 µM | IC50 (CCRF-CEM): > 750 µM | IC50 (HeLa): > 750 µM

N#C[C@H]1[C@@H](O)[C@H](n2cc(F)c(O)nc2=O)O[C@H](CO)[C@H]1O
inhibition (Human alphaherpesvirus 1): inactive | inhibition (Human alphaherpesvirus 2): inactive | inhibition (Vaccinia virus): inactive | inhibition [1]: inactive | inhibition (Human respirovirus 3): inactive | inhibition [2]: inactive | inhibition (Coxsackievirus B4 [3]): inactive | inhibition (Punta Toro virus): inactive | inhibition [4]: inactive | inhibition (Coxsackievirus B4 [5]): inactive | inhibition [6]: inactive | inhibition (Influenza A virus [7]): inactive | inhibition (Influenza A virus [8]): inactive | inhibition (Influenza B virus): inactive | inhibition (Feline coronavirus): inactive | inhibition (Felid alphaherpesvirus 1): inactive | inhibition [9]: inactive | inhibition [10]: inactive | IC50 (L1210): 550 µM | IC50 (CCRF-CEM): > 500 µM | IC50 (HeLa): 819 µM
